Experimental data published in article PMC7925372 (Journal of thrombosis and haemostasis : JTH, 2021).
Where a chain is given by its changes, count along the chain named.

Assays:
vitamin K reductase = assay: HPLC-based vitamin K reductase activity; assay type: cell-based, human; conditions: DGKO cells, 10 μM vitamin K1, 10 μM compound, 6 hours
Summary of the method: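 Reporter cells lacking endogenous VKOR and VKORL (TALEN double knockout) were cultured 6 h with 10 μM vitamin K1, with or without 10 μM test compound; DMSO was the control. Cellular K vitamins were extracted for reversed-phase HPLC. Unstable KH2 was not measured; reduction was coupled to epoxidation, and activity was read as KO produced.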

[1] = system: vitamin K reductase (DGKO reporter cells); assay type: cell-based, human; conditions: increasing concentrations
wild-type VKOR = assay: Inhibition potency of VKAs on VKOR transiently expressed in DGKO reporter cells; assay type: cell-based, human
[2] = system: KO reductase (reduction of KO to vitamin K1); assay: HPLC-based KO reductase activity in GGCX-knockout HEK293 cells; assay type: cell-based, human; conditions: GGCX-knockout HEK293, 10 μM KO, 10 μM compound, 6 hours
Summary of the method: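 GGCX-knockout FIXgla-PC/HEK293 cells (CRISPR-Cas9) were incubated 6 h in medium with 10 μM KO, with or without 10 μM test compound; DMSO-treated cells served as control. K vitamins were extracted from the cells and analysed by reversed-phase HPLC. KO reductase activity was scored as vitamin K1 formed, with vitamin E acetate as standard.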

HEK293 reporter cells = assay: Cell viability assay in reporter cells; assay type: cell-based, human; conditions: corresponding concentrations of the carboxylation assay
VKOR A26P = molecular target: T1, VKOR A26P (Homo sapiens, UniProt Q9BQB6, A26P); assay: Inhibition potency of VKAs on VKOR mutation expressed in DGKO reporter cells; assay type: cell-based
T1 sequence (Q9BQB6 1-163 A26P): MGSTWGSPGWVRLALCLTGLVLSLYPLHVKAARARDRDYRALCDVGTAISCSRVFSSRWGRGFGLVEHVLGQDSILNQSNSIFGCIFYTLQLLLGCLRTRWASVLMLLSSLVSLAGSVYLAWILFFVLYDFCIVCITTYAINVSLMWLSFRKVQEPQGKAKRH

GGCX = assay: In vitro vitamin K epoxidation activity assay with GGCX enriched microsomes; assay type: biochemical; conditions: FLEEL, FIX-propeptide, KH2, 100 μM compound
VKOR W59R = molecular target: T2, VKOR W59R (Homo sapiens, UniProt Q9BQB6, W59R); assay: Inhibition potency of VKAs on VKOR mutation expressed in DGKO reporter cells; assay type: cell-based; conditions: read-out: IC50 ± standard deviation, 5 μM KO, 24 hours
T2 sequence (Q9BQB6 1-163 W59R): T1 sequence (Q9BQB6 1-163 A26P) with P26A, W59R

VKOR Y139F = molecular target: T3, VKOR Y139F (Homo sapiens, UniProt Q9BQB6, Y139F); assay: as above; assay type: cell-based; conditions: read-out: IC50 ± standard deviation, 5 μM KO, 24 hours
T3 sequence (Q9BQB6 1-163 Y139F): T1 sequence (Q9BQB6 1-163 A26P) with P26A, Y139F

[3] = system: VKD carboxylation of FIXgla-PC in FIXgla-PC/HEK293 cells (KO as substrate); assay: Inhibition of VKD carboxylation in FIXgla-PC/HEK293 cells with 5 μM KO; assay type: cell-based, human
[4] = system: VKD carboxylation of reporter-protein FIXgla-PC in FIXgla-PC/HEK293 cells; assay type: cell-based, human; conditions: 24 hours
Summary of the method: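 FIXgla-PC/HEK293 cells are HEK293 cells stably expressing protein C whose Gla domain is swapped for factor IX's. They were cultured 24 h with test compound, either fixed at 1 μM or at increasing concentrations, as carboxylation substrate. FIXgla-PC carboxylation efficiency was measured by ELISA directly on culture medium. Activity was expressed relative to vitamin K1 set at 100%. Background activity comes from residual K vitamins in fetal bovine serum.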

VKOR F55A = molecular target: T4, VKOR F55A (Homo sapiens, UniProt Q9BQB6, F55A); assay: Inhibition potency of VKAs on VKOR mutation expressed in DGKO reporter cells; assay type: cell-based
T4 sequence (Q9BQB6 1-163 F55A): T1 sequence (Q9BQB6 1-163 A26P) with P26A, F55A

VKOR L128R = molecular target: T5, VKOR L128R (Homo sapiens, UniProt Q9BQB6, L128R); assay: as above; assay type: cell-based; conditions: read-out: IC50 ± standard deviation, 5 μM KO, 24 hours
T5 sequence (Q9BQB6 1-163 L128R): T1 sequence (Q9BQB6 1-163 A26P) with P26A, L128R

[5] = system: VKD carboxylation of FIXgla-PC in FIXgla-PC/HEK293 cells; assay type: cell-based, human; conditions: 3 μM inhibitor, increasing concentrations of vitamin K1, 24 hours
[6] = system: VKD carboxylation in UBIAD1-knockout FIXgla-PC/HEK293 cells; assay: VKD carboxylation in UBIAD1-knockout FIXgla-PC/HEK293 reporter cells; assay type: cell-based, human; conditions: increasing concentrations, 24 hours
warfarin-resistant rats = conditions: cited from earlier work
[7] = cited from earlier work
[8] = system: UBIAD1 (MK-4 production in HEK293 cells); assay: Conversion of vitamin K derivatives to MK-4 in FIXgla-PC/HEK293 cells; assay type: cell-based, human; conditions: 10 μM VK-K-COT plus 5 μM warfarin, 6 hours, HPLC
[9] = system: naturally occurring VKOR mutations; conditions: cell-based functional study; cited from earlier work
[10] = system: UBIAD1-dependent VKD carboxylation; assay type: cell-based, human; conditions: UBIAD1 transiently expressed in UBIAD1-knockout cells, increasing concentrations
Summary of the method: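 FIXgla-PC/HEK293 reporter cells with UBIAD1 knocked out by CRISPR-Cas9 were transiently transfected with UBIAD1 cDNA. Transfected cells were cultured with increasing concentrations of vitamin K analogue. FIXgla-PC carboxylation efficiency in the medium was then measured by ELISA, normalised to vitamin K1 as 100%.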

[11] = 1 μM vitamin K derivative as substrate, FIXgla-PC/HEK293

CC1=C(CC2=CC=CC=CC=C2)C(=O)c2ccccc2C1=O [VK-M-COT]
reduction of vitamin K (production of KO, HPLC) (vitamin K reductase): significantly decreased | inhibition of reporter-protein carboxylation, vitamin K1 as substrate [1]: inhibited reporter-protein carboxylation | IC50 variation between warfarin-resistant VKOR mutations and wild-type VKOR (wild-type VKOR; A26P, F55A, W59R, L128R, Y139F vs wild type): less than 3 fold | reduction of KO to vitamin K1 (HPLC) [2]: significantly decreased | cytotoxicity (cell viability) (HEK293 reporter cells): not due to the cytotoxicity | IC50 (VKOR A26P; read-out: IC50 ± standard deviation, VKOR A26P in DGKO cells, 5 μM KO, 24 hours): 487 ± 75 nM | GGCX vitamin K epoxidation activity (GGCX): inhibits GGCX activity for vitamin K epoxidation | IC50 (VKOR W59R): 615 ± 101 nM | IC50 (VKOR Y139F): 658 ± 54 nM | inhibition of reporter-protein carboxylation, KO as substrate ([3]; FIXgla-PC/HEK293, 5 μM KO, increasing concentrations): inhibited reporter-protein carboxylation | inhibition potency lower than warfarin (fold) ([3]; IC50 ratio to warfarin, FIXgla-PC/HEK293, 5 μM KO): ~ 20 fold | carboxylation activity as substrate, in words [4, 11]: activity lower than the background activity (DMSO) | dose-response of VKD carboxylation on concentration titration ([4]; increasing concentrations of vitamin K derivative): inhibitory dose-response curve | IC50 (VKOR F55A; read-out: IC50 ± standard deviation, VKOR F55A in DGKO cells, 5 μM KO, 24 hours): 249 ± 66 nM | IC50 (VKOR L128R): 575 ± 132 nM | reversal of inhibition of VKD carboxylation by vitamin K1 [5]: can be reversed equally with higher concentrations of vitamin K1

CC1=C(C/C=C(\C)CCC[C@H](C)CCC[C@H](C)CCCC(C)C)C(=O)c2ccccc2C1=O [vitamin K1, phylloquinone]
support of VKD carboxylation as substrate in UBIAD1-knockout cells [6]: can efficiently support VKD carboxylation

C/C(=C\CC1=C(Cl)C(=O)c2ccccc2C1=O)CCCC(C)CCCC(C)CCCC(C)C (stereo not shown) [Chloro-K]
anticoagulant effect in warfarin-resistant rats (warfarin-resistant rats): effective anticoagulant | antagonism of vitamin K [7]: potent antagonist of vitamin K

CC1=C(Cc2ccccc2)C(=O)c2ccccc2C1=O [VK-M-Ben]
carboxylation activity (vitamin K1 normalized to 100%) [4, 11]: 3% | carboxylation activity as substrate, in words [4, 11]: abolished carboxylation activity

CC(=O)CC(c1ccccc1)c1c(O)c2ccccc2oc1=O (stereo not shown) [warfarin, reference compound]
effect of warfarin-resistant VKOR mutations on inhibition potency (wild-type VKOR; all warfarin-resistant VKOR mutations tested vs wild type): up to 400 fold | MK-4 epoxide in cells on VKOR inactivation [8]: MK-4 epoxide accumulated | increase of IC50 compared to wild-type VKOR (VKOR A26P; A26P vs wild type): 60 fold | IC50 ([3]; Homo sapiens, HEK293, 24 h, read-out: IC50 for VKD carboxylation): 12.5 nM | increase of IC50 compared to wild-type VKOR (VKOR F55A; F55A vs wild type): 417 fold | variation of warfarin resistance among naturally occurring VKOR mutations [9]: over 100 fold | reversal of inhibition of VKD carboxylation by vitamin K1 [5]: can be reversed equally with higher concentrations of vitamin K1

CC(C)=CCC/C(C)=C/CC/C(C)=C/CC/C(C)=C/CC1=C(C)C(=O)c2ccccc2C1=O [MK-4, menaquinone-4]
support of VKD carboxylation as substrate in UBIAD1-knockout cells [6]: can efficiently support VKD carboxylation

CC1=CC(=O)c2ccccc2C1=O [menadione]
VKD carboxylation activity after re-introduction of UBIAD1 [10]: regained VKD carboxylation activity | support of VKD carboxylation as substrate in UBIAD1-knockout cells [6]: unable to support reporter-protein carboxylation
